The source of these data is ChEMBL document CHEMBL5705899 (Biochem J, 2014).

Active and inactive are the calls of the source. No cut-off for these calls is given here.

The target of test [1] is Cyclin-dependent kinase 2/cyclin E1 (Homo sapiens) (UniProt P24864+P24941). As to the kind of experiment: Inhibition of human CDK2/CycE1 at 1 uM using RBER-CHKtide as substrate in presence of 33P-ATP by ProQinase assay. The class given is protein-complex assay.
Test [2] addresses Ribosomal protein S6 kinase beta-1 (Homo sapiens) (UniProt P23443). As to the kind of experiment: Inhibition of human S6K1 at 1 uM using RBER-GSK3 as substrate in presence of 33P-ATP by ProQinase assay.
Test [3] addresses Serine/threonine-protein kinase MRCK beta (Homo sapiens) (UniProt Q9Y5S2). Description: Inhibition of human CDC42BPB at 1 uM using RB-S6P as substrate in presence of 33P-ATP by ProQinase assay.
In test [4] the test system is U2OS. Description: Inhibition of PI3K in human U2OS cells expressing FLAG-tagged SGK3 assessed as reduction in PRAS40 phosphorylation at T246 residues at 0.01 to 1 uM 1 hr by immunoblot analysis. It is filed as cell-based. Particulars: dose 0.01-1 µM. In short, it runs like this: (§1)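 Flp-In T-REx U2OS cells were grown in McCoy medium with 10% FBS. Expression of C-terminally FLAG-tagged full-length SGK3 was induced with 0.01 mg/ml doxycycline for 24 h. Cells were treated with inhibitor for 1 h and lysed in phosphatase-inhibitor buffer. Lysates were cleared at 16000 g for 10 min at 4°C, protein was measured by Bradford, and phosphorylation was read by immunoblot with ECL detection.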

Test [5] deals with U2OS. Description: Inhibition of PI3K in human U2OS cells expressing FLAG-tagged SGK3 assessed as reduction in AKT phosphorylation at T308 residues at 0.01 to 1 uM 1 hr by immunoblot analysis. It is filed as cell-based. Particulars: dose 0.01-1 µM. In short, it runs like this: as §1
Background: In western blotting, separated proteins are transferred to a membrane and probed.

The target of test [6] is Tau-tubulin kinase 1 (Homo sapiens) (UniProt Q5TCY1). As to the kind of experiment: Inhibition of recombinant human N-terminal GST-tagged TTBK1 (1 to 1321 residues) expressed in Escherichia coli assessed as remaining activity at 1 uM using RRKDLHDDEEDEAMSITA as substrate incubated for 30 mins in presence of [gamma-33P]ATP by filter binding method relative to control.
Test [7] deals with Non-receptor tyrosine-protein kinase TYK2 (Homo sapiens) (UniProt P29597). Description: Inhibition of human TYK2 at 1 uM using poly(Ala,Glu,Lys,Tyr) as substrate in presence of 33P-ATP by ProQinase assay.
For test [8], the target named is Phosphatidylinositol 4-kinase beta (Homo sapiens, UniProt Q9UBF8). Description: Inhibition of PI4Kbeta (unknown origin) using D-myo-PtdIns as substrate incubated for 45 mins by ADP-Glo assay. In short, it runs like this:
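PI4Kα: 1 nM enzyme, 72 μM ATP, 25 μM PtdIns. PI4Kβ: 2 nM enzyme, 220 μM ATP, 50 μM PtdIns. Reactions ran 45 min at ambient temperature; ADP-Glo reagent was added for 40 min, then detection reagent for 30 min, then luminescence was read.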
In general terms: ADP-Glo turns the ADP formed in a reaction into a luminescent signal.

Test [9] addresses Serine/threonine-protein kinase haspin (Homo sapiens) (UniProt Q8TF76). Description: Inhibition of human GSG2 at 1 uM using histon H3 as substrate in presence of 33P-ATP by ProQinase assay.
Test [10] has as its target Serine/threonine-protein kinase PLK4 (Homo sapiens) (UniProt O00444). As to the kind of experiment: Inhibition of human SAK at 1 uM using p38-alpha KA as substrate in presence of 33P-ATP by ProQinase assay.
Test [11] concerns the target Serine/threonine-protein kinase 25 (Homo sapiens) (UniProt O00506). As to the kind of experiment: Inhibition of human STK25 at 1 uM using casein as substrate in presence of 33P-ATP by ProQinase assay.
The target in test [12] is Ephrin type-B receptor 1 (Homo sapiens) (UniProt P54762). As to the kind of experiment: Inhibition of human EPHB1 at 1 uM using polyEY as substrate in presence of 33P-ATP by ProQinase assay.
The target of test [13] is Dual specificity tyrosine-phosphorylation-regulated kinase 1B (Homo sapiens) (UniProt Q9Y463). As to the kind of experiment: Inhibition of human DYRK1B at 1 uM using RBER-CHKtide as substrate in presence of 33P-ATP by ProQinase assay.
Test [14] deals with Protein kinase C beta type (Homo sapiens) (UniProt P05771). Description: Inhibition of human PKCbeta2 at 1 uM using 3xChocktide-PKC as substrate in presence of 33P-ATP by ProQinase assay.
For test [15], the target named is Ephrin type-B receptor 4 (Homo sapiens) (UniProt P54760). Description: Inhibition of recombinant human N-terminal His6-tagged EPHB4 (561 to 987 residues) expressed in baculovirus infected Sf21 cells assessed as remaining activity at 1 uM using Poly (Glu,Tyr) as substrate incubated for 30 mins in presence of [gamma-33P]ATP by filter binding method relative to control.

The target of test [16] is Ribosomal protein S6 kinase alpha-5 (Homo sapiens) (UniProt O75582). To be noted: Sf21, dose 1.0 µM, time 30.0 min.
Test [17] concerns the target Vascular endothelial growth factor receptor 3 (Homo sapiens) (UniProt P35916). Description: Inhibition of human VEGFR3 at 1 uM using polyEY as substrate in presence of 33P-ATP by ProQinase assay.
Test [18] concerns the target Tyrosine-protein kinase Lck (Homo sapiens) (UniProt P06239). As to the kind of experiment: Inhibition of human LCK at 1 uM using polyEY as substrate in presence of 33P-ATP by ProQinase assay.
Test [19] deals with Testis-specific serine/threonine-protein kinase 1 (Homo sapiens) (UniProt Q9BXA7). Description: Inhibition of recombinant human N-terminal GST-tagged TSSK1 (1 to 367 residues) expressed in Escherichia coli assessed as remaining activity at 1 uM using KKKVSRSGLYRSPSMPENLNRPR as substrate incubated for 30 mins in presence of [gamma-33P]ATP by filter binding method relative to control.

The target in test [20] is Tyrosine-protein kinase FRK (Homo sapiens) (UniProt P42685). As to the kind of experiment: Inhibition of human FRK at 1 uM using PolyEY as substrate in presence of 33P-ATP by ProQinase assay.
The target in test [21] is Fibroblast growth factor receptor 1 (Homo sapiens) (UniProt P11362). As to the kind of experiment: Inhibition of recombinant human N-terminal His6-tagged FGFR1 (400 to 820 residues) expressed in baculovirus infected Sf21 cells assessed as remaining activity at 1 uM using Poly(Glu,Tyr) as substrate incubated for 30 mins in presence of [gamma-33P]ATP by filter binding method relative to control.

The target in test [22] is Inhibitor of nuclear factor kappa-B kinase subunit epsilon (Homo sapiens) (UniProt Q14164). Description: Inhibition of human IKKepsilon at 1 uM using RBER-GSK3 as substrate in presence of 33P-ATP by ProQinase assay.
Test [23] addresses Tyrosine-protein kinase HCK (Homo sapiens) (UniProt P08631). As to the kind of experiment: Inhibition of human HCK at 1 uM using polyEY as substrate in presence of 33P-ATP by ProQinase assay.
In test [24] the target is Casein kinase I isoform gamma-3 (Homo sapiens) (UniProt Q9Y6M4). Description: Inhibition of human CK1gamma3 at 1 uM using casein as substrate in presence of 33P-ATP by ProQinase assay.

Protein kinase C beta type (Homo sapiens), sequence (P05771 2-671 limits assumed): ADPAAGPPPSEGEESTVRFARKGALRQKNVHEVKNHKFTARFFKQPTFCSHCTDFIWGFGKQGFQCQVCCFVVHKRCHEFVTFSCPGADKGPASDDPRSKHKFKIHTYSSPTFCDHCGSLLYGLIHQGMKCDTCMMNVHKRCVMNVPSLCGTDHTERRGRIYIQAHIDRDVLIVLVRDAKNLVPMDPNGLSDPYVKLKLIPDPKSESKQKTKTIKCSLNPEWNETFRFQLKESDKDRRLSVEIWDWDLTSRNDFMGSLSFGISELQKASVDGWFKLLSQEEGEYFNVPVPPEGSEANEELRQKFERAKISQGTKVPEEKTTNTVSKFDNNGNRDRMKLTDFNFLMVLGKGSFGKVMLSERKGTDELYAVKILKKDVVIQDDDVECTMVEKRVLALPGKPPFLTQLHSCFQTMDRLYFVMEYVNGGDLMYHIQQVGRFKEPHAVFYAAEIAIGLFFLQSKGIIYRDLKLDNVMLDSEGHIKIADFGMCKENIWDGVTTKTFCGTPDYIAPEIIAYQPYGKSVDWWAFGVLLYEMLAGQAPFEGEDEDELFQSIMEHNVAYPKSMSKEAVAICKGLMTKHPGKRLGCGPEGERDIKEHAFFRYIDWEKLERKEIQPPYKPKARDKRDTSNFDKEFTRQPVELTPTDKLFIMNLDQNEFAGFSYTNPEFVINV
Inhibitor of nuclear factor kappa-B kinase subunit epsilon (Homo sapiens), sequence (Q14164 whole entry): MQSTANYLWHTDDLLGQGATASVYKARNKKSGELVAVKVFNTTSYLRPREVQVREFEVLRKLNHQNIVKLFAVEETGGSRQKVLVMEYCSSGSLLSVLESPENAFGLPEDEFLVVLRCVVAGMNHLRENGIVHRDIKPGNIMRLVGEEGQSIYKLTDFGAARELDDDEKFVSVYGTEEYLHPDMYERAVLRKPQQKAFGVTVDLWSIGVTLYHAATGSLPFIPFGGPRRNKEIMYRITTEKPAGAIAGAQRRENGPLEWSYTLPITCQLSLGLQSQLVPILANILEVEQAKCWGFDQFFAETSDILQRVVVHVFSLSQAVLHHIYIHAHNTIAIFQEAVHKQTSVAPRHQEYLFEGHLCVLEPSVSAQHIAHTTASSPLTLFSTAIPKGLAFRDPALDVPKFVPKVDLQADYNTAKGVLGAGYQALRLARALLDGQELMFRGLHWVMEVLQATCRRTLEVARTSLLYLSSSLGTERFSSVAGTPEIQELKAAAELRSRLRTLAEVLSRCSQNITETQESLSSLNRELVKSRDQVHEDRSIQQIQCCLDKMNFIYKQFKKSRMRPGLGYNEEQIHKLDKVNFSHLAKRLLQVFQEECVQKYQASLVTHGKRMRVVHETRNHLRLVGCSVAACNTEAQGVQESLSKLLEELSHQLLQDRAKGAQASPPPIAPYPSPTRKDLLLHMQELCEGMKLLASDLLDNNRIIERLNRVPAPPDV
Ribosomal protein S6 kinase alpha-5 (Homo sapiens), sequence (O75582 whole entry, looked up): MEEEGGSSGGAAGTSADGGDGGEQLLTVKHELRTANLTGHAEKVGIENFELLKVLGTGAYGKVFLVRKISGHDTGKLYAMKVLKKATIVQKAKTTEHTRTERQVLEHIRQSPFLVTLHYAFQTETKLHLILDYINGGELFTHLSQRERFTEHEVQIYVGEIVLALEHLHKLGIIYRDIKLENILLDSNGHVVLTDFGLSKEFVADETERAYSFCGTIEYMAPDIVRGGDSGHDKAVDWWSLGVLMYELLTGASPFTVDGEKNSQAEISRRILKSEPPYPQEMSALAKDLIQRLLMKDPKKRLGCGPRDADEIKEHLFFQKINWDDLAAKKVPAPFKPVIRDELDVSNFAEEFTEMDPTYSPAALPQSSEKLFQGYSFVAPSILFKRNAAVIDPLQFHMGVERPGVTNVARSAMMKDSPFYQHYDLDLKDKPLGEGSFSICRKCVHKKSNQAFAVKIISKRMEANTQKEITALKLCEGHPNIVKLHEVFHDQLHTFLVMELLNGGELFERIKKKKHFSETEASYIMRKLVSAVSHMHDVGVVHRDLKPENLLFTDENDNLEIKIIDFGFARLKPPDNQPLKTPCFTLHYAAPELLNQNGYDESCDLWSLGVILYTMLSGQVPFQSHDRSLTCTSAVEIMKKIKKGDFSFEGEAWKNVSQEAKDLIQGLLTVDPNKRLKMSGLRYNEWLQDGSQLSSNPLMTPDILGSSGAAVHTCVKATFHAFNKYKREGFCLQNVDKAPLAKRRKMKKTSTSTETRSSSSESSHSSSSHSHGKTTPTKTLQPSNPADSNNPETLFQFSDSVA
Tyrosine-protein kinase HCK (Homo sapiens), sequence (P08631 2-526 limits assumed): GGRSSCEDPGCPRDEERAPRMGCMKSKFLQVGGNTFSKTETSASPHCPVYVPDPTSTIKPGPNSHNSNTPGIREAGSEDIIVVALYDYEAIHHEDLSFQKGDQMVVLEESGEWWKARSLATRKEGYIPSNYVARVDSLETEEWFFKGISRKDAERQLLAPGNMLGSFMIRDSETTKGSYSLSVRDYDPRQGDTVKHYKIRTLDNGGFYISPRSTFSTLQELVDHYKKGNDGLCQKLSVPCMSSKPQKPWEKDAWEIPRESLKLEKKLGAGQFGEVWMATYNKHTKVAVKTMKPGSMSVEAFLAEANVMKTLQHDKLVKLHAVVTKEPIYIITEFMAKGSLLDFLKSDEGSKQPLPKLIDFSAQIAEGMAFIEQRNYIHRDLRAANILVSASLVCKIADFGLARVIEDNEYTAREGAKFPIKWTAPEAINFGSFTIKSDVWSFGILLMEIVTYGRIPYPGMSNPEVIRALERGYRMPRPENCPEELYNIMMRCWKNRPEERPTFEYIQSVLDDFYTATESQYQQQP
Dual specificity tyrosine-phosphorylation-regulated kinase 1B (Homo sapiens), sequence (Q9Y463 whole entry, looked up): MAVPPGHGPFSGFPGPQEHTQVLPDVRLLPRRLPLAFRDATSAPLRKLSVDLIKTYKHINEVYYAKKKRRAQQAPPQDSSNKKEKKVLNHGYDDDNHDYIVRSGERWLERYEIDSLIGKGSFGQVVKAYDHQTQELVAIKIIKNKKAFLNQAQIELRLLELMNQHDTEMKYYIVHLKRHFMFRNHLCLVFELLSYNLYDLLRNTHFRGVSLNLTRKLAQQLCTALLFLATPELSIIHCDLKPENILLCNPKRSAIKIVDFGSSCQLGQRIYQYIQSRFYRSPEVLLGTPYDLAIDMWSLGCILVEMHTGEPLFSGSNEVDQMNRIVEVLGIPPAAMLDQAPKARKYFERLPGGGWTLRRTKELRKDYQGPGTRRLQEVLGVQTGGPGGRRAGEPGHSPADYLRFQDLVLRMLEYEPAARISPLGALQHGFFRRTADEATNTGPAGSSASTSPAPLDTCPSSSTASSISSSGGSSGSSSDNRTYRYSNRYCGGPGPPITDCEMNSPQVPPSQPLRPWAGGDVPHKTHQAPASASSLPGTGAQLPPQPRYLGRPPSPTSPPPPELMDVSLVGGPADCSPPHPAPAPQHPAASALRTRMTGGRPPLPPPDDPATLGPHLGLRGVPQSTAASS
Ephrin type-B receptor 4 (Homo sapiens), sequence (P54760 whole entry, the tested form may be a part): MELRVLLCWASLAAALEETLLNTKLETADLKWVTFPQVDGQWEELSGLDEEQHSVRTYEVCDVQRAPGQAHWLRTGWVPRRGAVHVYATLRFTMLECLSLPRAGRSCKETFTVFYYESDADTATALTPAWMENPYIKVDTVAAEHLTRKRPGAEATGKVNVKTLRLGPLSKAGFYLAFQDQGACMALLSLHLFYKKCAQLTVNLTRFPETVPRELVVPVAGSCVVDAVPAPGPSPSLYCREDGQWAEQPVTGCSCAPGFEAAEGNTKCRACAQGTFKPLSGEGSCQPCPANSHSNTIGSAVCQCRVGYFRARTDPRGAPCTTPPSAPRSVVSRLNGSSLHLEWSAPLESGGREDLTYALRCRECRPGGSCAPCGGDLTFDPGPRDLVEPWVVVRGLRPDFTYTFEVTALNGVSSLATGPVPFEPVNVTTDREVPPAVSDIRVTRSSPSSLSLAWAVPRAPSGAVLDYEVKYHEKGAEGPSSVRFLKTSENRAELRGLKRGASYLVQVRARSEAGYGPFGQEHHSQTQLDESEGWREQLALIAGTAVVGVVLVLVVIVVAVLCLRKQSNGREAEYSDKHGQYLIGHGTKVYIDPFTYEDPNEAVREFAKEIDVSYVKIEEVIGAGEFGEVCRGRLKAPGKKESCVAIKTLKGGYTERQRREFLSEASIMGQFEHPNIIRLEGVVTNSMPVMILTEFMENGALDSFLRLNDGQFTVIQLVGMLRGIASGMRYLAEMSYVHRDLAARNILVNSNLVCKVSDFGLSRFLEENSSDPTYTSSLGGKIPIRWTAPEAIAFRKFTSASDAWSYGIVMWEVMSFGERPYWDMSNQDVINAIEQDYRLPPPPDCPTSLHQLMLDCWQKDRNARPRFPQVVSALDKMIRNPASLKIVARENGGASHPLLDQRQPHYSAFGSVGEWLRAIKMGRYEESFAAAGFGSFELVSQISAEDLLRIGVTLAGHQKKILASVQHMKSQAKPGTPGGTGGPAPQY
Tyrosine-protein kinase Lck (Homo sapiens), sequence (P06239 2-509 limits assumed): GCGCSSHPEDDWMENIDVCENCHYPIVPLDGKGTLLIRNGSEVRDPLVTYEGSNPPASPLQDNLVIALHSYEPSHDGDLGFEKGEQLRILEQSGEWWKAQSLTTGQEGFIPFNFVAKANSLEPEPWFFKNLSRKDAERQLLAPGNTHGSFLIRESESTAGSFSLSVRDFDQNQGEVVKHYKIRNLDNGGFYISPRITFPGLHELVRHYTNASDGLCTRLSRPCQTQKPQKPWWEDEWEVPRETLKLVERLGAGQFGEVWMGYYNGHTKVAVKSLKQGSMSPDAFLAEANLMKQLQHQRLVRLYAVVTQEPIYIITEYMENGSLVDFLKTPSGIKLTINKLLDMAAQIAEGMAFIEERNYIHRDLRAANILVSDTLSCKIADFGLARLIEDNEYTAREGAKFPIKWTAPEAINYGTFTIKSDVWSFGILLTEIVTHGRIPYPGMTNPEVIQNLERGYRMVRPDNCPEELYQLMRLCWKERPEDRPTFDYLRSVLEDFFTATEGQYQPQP

The IC50 is the concentration needed to halve the response being measured. Low readings indicate greater potency in that assay, high ones weaker potency in that assay. Consider `CC(C)(O)CNc1ncc(-c2ccnc(Nc3ccnc(Cl)c3)n2)c(CC2CC2)n1`, for which the inhibition result (in test [1]; in [2]; in [3]; in the test on U2OS [4]; in the test with U2OS [5]; in [7]) was “inactive” in each case. In addition, the inhibition entry in [9], in [10], in test [11], in [12], in test [13] and in [14] was “inactive” throughout. In addition, the inhibition entry in test [17], in test [18], in [20], in test [22], in [23] and in test [24] was “inactive” throughout. The Activity in test [6] is 106%; in [15], 106%; in [16], 105%; in test [19], 118%; in test [21], 95%. Inhibition in test [8] was half-maximal at 1.07 µM (IC50).
